Assays:
Format in all cases: functional
BT-549 = test: Growth inhibition of human BT549 cells
SF-268 = test: Growth inhibition of human SF268 cells
SK-MEL-2 = test: Growth inhibition of human SK-MEL-2 cells assessed tumor cell growth at 10^-5 M; set-up: scale not given: the % may be the effect or the level left
Method in brief: (§1)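 NCI 60-human-tumor-cell-line panel screen. Each compound was tested at a single concentration of 10^-5 M, and percent growth of tumor cells was recorded for each cell line. Growth inhibition was expressed from these percent-growth values.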

NCI-H226 = test: Growth inhibition of human NCI-H226 cells
UO-31 = test: Growth inhibition of human UO31 cells assessed tumor cell growth at 10^-5 M; set-up: scale not given: the % may be the effect or the level left
Method in brief: (§2)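 Single-dose screen at 10^-5 M across the 60 human tumor cell line panel, run to NCI standards. The value is the percent growth of each cell line in the presence of compound. Compounds active at this dose moved on to five-concentration testing (10^-4 to 10^-8 M).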

COLO 205 = test: Growth inhibition of human COLO205 cells
EKVX = test: Growth inhibition of human EKVX cells
A549 = test: Growth inhibition of human A549 cells assessed tumor cell growth at 10^-5 M; set-up: scale not given: the % may be the effect or the level left; method in brief: as §1
NCI-H23 = test: Growth inhibition of human NCI-H23 cells
Malme-3M = test: Growth inhibition of human MALME-3M cells
SW-620 = test: Growth inhibition of human SW620 cells assessed tumor cell growth at 10^-5 M; set-up: scale not given: the % may be the effect or the level left; method in brief: as §2
[1] = Growth inhibition of human Hs 578T cells
M14 [2] = test: Growth inhibition of human M14 cells assessed tumor cell growth at 10^-5 M; set-up: scale not given: the % may be the effect or the level left; method in brief: as §1
DU-145 = test: Growth inhibition of human DU145 cells assessed tumor cell growth at 10^-5 M; set-up: scale not given: the % may be the effect or the level left; method in brief: as §1
[3] = Growth inhibition of human […] cells assessed tumor cell growth at 10^-5 M; set-up: scale not given: the % may be the effect or the level left; method in brief: as §1
786-0 = test: Growth inhibition of human 786-0 cells assessed tumor cell growth at 10^-5 M; set-up: scale not given: the % may be the effect or the level left; method in brief: as §1
U-251 [4] = test: Growth inhibition of human U251 cells assessed tumor cell growth at 10^-5 M; set-up: scale not given: the % may be the effect or the level left; method in brief: as §2
LOX IMVI [5] = test: Growth inhibition of human LOXIMVI cells assessed tumor cell growth at 10^-5 M; set-up: scale not given: the % may be the effect or the level left; method in brief: as §1
NCI-H522 = test: Growth inhibition of human NCI-H522 cells assessed tumor cell growth at 10^-5 M; set-up: scale not given: the % may be the effect or the level left; method in brief: as §1
SNB-75 = test: Growth inhibition of human SNB75 cells assessed tumor cell growth at 10^-5 M; set-up: scale not given: the % may be the effect or the level left; method in brief: as §2
NCI-H460 [6] = test: Growth inhibition of human NCI-H460 cells
MDA-MB-231 = test: Growth inhibition of human MDA-MB-231 cells
HCC 2998 = test: Growth inhibition of human HCC2998 cells assessed tumor cell growth at 10^-5 M; set-up: scale not given: the % may be the effect or the level left; method in brief: as §1
MDA-MB-435 = test: Growth inhibition of human MDA-MB-435 cells assessed tumor cell growth at 10^-5 M; set-up: scale not given: the % may be the effect or the level left; method in brief: as §1
RXF 393 = test: Growth inhibition of human RXF393 cells assessed tumor cell growth at 10^-5 M; set-up: scale not given: the % may be the effect or the level left; method in brief: as §1
NCI-H460 [7] = test: Growth inhibition of human NCI-H460 cells assessed tumor cell growth at 10^-5 M; set-up: scale not given: the % may be the effect or the level left; method in brief: as §1
IGROV-1 [8] = test: Growth inhibition of human IGROV1 cells assessed tumor cell growth at 10^-5 M; set-up: scale not given: the % may be the effect or the level left; method in brief: as §1
NCI-H322M = test: Growth inhibition of human NCI-H322M cells assessed tumor cell growth at 10^-5 M; set-up: scale not given: the % may be the effect or the level left; method in brief: as §1
ACHN [9] = test: Growth inhibition of human ACHN cells
OVCAR-8 = test: Growth inhibition of human OVCAR8 cells
CCRF-CEM = test: Growth inhibition of human CCRF-CEM cells
HOP-62 = test: Growth inhibition of human HOP62 cells assessed tumor cell growth at 10^-5 M; set-up: scale not given: the % may be the effect or the level left; method in brief: as §1
A498 [10] = test: Growth inhibition of human A498 cells
PC-3 = test: Growth inhibition of human PC3 cells
OVCAR-3 = test: Growth inhibition of human OVCAR3 cells assessed tumor cell growth at 10^-5 M; set-up: scale not given: the % may be the effect or the level left; method in brief: as §1
LOX IMVI [11] = test: Growth inhibition of human LOXIMVI cells
ACHN [12] = test: Growth inhibition of human ACHN cells assessed tumor cell growth at 10^-5 M; set-up: scale not given: the % may be the effect or the level left; method in brief: as §1
UACC-257 = test: Growth inhibition of human UACC257 cells
SNB-19 = test: Growth inhibition of human SNB19 cells
SF-539 = test: Growth inhibition of human SF539 cells
IGROV-1 [13] = test: Growth inhibition of human IGROV1 cells
Method in brief: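 Follow-up panel testing at five concentrations (10^-4, 10^-5, 10^-6, 10^-7 and 10^-8 M) across the 60 human tumor cell lines. GI50 was obtained for each line from the concentration-response data, with the panel average GI50 also reported.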

MCF7 = test: Growth inhibition of human MCF7 cells assessed tumor cell growth at 10^-5 M; set-up: scale not given: the % may be the effect or the level left; method in brief: as §1
SK-MEL-5 = test: Growth inhibition of human SK-MEL-5 cells assessed tumor cell growth at 10^-5 M; set-up: scale not given: the % may be the effect or the level left; method in brief: as §1
MOLT-4 = test: Growth inhibition of human MOLT4 cells
M14 [14] = test: Growth inhibition of human M14 cells
HCT-116 = test: Growth inhibition of human HCT116 cells assessed tumor cell growth at 10^-5 M; set-up: scale not given: the % may be the effect or the level left; method in brief: as §1
U-251 [15] = test: Growth inhibition of human U251 cells
T47D = test: Growth inhibition of human T47D cells
A498 [16] = test: Growth inhibition of human A498 cells assessed tumor cell growth at 10^-5 M; set-up: scale not given: the % may be the effect or the level left; method in brief: as §1
[17] = Growth inhibition of human RPMI8266 cells
SN12C = test: Growth inhibition of human SN12C cells assessed tumor cell growth at 10^-5 M; set-up: scale not given: the % may be the effect or the level left; method in brief: as §1
[18] = read-out: LC50 (the source's name)

Structure (SMILES): CC1=NN(c2cccc(Cl)c2)C(=O)/C1=C\c1c(O)ccc2ccccc12
- GI50 (BT-549): 27.5 µM
- CC50 (BT-549; [18]): > 100 µM
- GI50 (SF-268): 97.7 µM
- CC50 (SF-268; [18]): > 100 µM
- Activity (SK-MEL-2): 38.07%
- GI50 (NCI-H226): 47.8 µM
- CC50 (NCI-H226; [18]): > 100 µM
- Activity (UO-31): 66.56%
- GI50 (COLO 205): > 100 µM
- LC50 (COLO 205): > 100 µM
- GI50 (EKVX): > 100 µM
- CC50 (EKVX; [18]): > 100 µM
- Activity (A549): 60.45%
- GI50 (NCI-H23): > 100 µM
- LC50 (concentration killing 50% of cells) (NCI-H23): > 100 µM
- GI50 (Malme-3M): 29.5 µM
- CC50 (Malme-3M; [18]): > 100 µM
- Activity (SW-620): 30.97%
- GI50 [1]: 32.3 µM
- CC50 [1, 18]: > 100 µM
- Activity (M14 [2]): 18.24%
- Activity (DU-145): 35.43%
- Activity [3]: 96.44%
- Activity (786-0): -46.85%
- Activity (U-251 [4]): -10.7%
- Activity (LOX IMVI [5]): -79.39%
- Activity (NCI-H522): -11.28%
- Activity (SNB-75): 10.3%
- GI50 (NCI-H460 [6]): > 100 µM
- CC50 (NCI-H460 [6]; [18]): > 100 µM
- GI50 (MDA-MB-231): 36.3 µM
- CC50 (MDA-MB-231; [18]): > 100 µM
- Activity (HCC 2998): -22.22%
- Activity (MDA-MB-435): 20.68%
- Activity (RXF 393): -76.85%
- Activity (NCI-H460 [7]): 79.03%
- Activity (IGROV-1 [8]): 33.94%
- Activity (NCI-H322M): 84.08%
- GI50 (ACHN [9]): 16.9 µM
- CC50 (ACHN [9]; [18]): > 100 µM
- GI50 (OVCAR-8): > 100 µM
- CC50 (OVCAR-8; [18]): > 100 µM
- GI50 (CCRF-CEM): 97.7 µM
- CC50 (CCRF-CEM; [18]): > 100 µM
- Activity (HOP-62): -64.07%
- GI50 (A498 [10]): > 100 µM
- CC50 (A498 [10]; [18]): > 100 µM
- GI50 (PC-3): > 100 µM
- CC50 (PC-3; [18]): > 100 µM
- Activity (OVCAR-3): 63.18%
- GI50 (LOX IMVI [11]): > 100 µM
- CC50 (LOX IMVI [11]; [18]): > 100 µM
- Activity (ACHN [12]): -36.07%
- GI50 (UACC-257): > 100 µM
- CC50 (UACC-257; [18]): > 100 µM
- GI50 (SNB-19): 45.7 µM
- CC50 (SNB-19; [18]): > 100 µM
- GI50 (SF-539): 0.01 µM
- CC50 (SF-539; [18]): > 100 µM
- GI50 (IGROV-1 [13]): 26.9 µM
- CC50 (IGROV-1 [13]; [18]): > 100 µM
- Activity (MCF7): 3.07%
- Activity (SK-MEL-5): -82.5%
- GI50 (MOLT-4): > 100 µM
- LC50 (MOLT-4): > 100 µM
- GI50 (M14 [14]): > 100 µM
- CC50 (M14 [14]; [18]): > 100 µM
- Activity (HCT-116): 8.69%
- GI50 (U-251 [15]): 40.7 µM
- CC50 (U-251 [15]; [18]): > 100 µM
- GI50 (T47D): > 100 µM
- CC50 (T47D; [18]): > 100 µM
- Activity (A498 [16]): 107.38%
- GI50 [17]: > 100 µM
- CC50 [17, 18]: > 100 µM
- Activity (SN12C): 23.59%

From ChEMBL document CHEMBL1811814, “Synthesis and evaluation of indole, pyrazole, chromone and pyrimidine based conjugates for tumor growth inhibitory activities--development of highly efficacious cytotoxic agents” (Eur J Med Chem, 2010)
